Source: ChEMBL document CHEMBL1154555, “Antifungal and larvicidal compounds from the root bark of Cordia alliodora” (2000)
Values after ≈ are worked out from the molar mass of the structure shown.

How the values were obtained:
Aedes aegypti = experiment: Larvicidal activity against Aedes aegypti assessed as drug level required to kill instar II larvae after 24 hrs; type: functional
Method in brief: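 Geometric dilutions were made from 5 mg/mL DMSO stocks and added to tubes holding about 20 instar II A. aegypti larvae in tap water, to a final volume of 10 mL. Tubes were kept in darkness at 26-28 °C for 24 h. Larval lethality was scored under lab light, in duplicate.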

Cladosporium cucumerinum [1] = experiment: Antimicrobial activity against Cladosporium cucumerinum after 24 hrs by agar dilution method; type: functional
Method in brief: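 Geometric dilutions were made in DMSO from 3 mg/mL DMSO stocks and added to Sabouraud agar in sealed 24-well plates, with final DMSO ≤2%. A distilled-water suspension of C. cucumerinum was spread over the agar and incubated 24 h at 30 °C. The read-out was MIC (µg/mL), the average of duplicates, with no-compound growth controls and a nystatin reference.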

Candida albicans [2] = experiment: Antimicrobial activity against sCandida albicans assessed as drug level causing growth inhibition on silica gel TLC plate after 24 hrs; type: functional
Method in brief: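 Agar overlay bioautography: 10 µL of geometric dilutions from 5 mg/mL stocks were spotted on Si gel 60 F254 glass TLC plates. Plates were developed in petroleum ether-EtOAc (1:1) and dried, then overlaid with about 1 mm of molten malt agar carrying about 107 yeast cells/mL. Plates were incubated overnight at 30 °C, moist, then sprayed with MTT (2.5 mg/mL). The read-out was the minimal amount (µg) giving clear spots on purple, with a nystatin reference.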

Cladosporium cucumerinum [3] = experiment: Antimicrobial activity against Cladosporium cucumerinum assessed as drug level causing growth inhibition on silica gel TLC plate after 2-3 days
Candida albicans [4] = experiment: Antimicrobial activity against Candida albicans after 24 hrs by agar dilution method; type: functional, organism-based

Compound	Activity (Aedes aegypti)	MIC (Cladosporium cucumerinum [1])	Activity (Candida albicans [2])	Activity (Cladosporium cucumerinum [3])	MIC (Candida albicans [4])
C/C=C\c1cc(OC)c(OC)cc1OC [CIS-ASARONE]	25 µg/mL	–	–	–	–
CC(C)=CCCC(C)(O)/C=C\c1cc(O)ccc1O (stereo not drawn)	>50 µg/mL	15 µg/mL (≈ 57.2 µM)	>50 µg	5 µg	–
CC1=CC(=O)c2c(O)cccc2C1=O [PLUMBAGIN]	3 µg/mL	–	–	–	–
COC(=O)CCc1cc(OC)c(OC)cc1OC	12.5 µg/mL	15 µg/mL (≈ 59 µM)	>50 µg	5 µg	–
NYSTATIN	–	1 µg/mL	0.1 µg	–	1 µg/mL
